Measured values reported in ChEMBL document CHEMBL1153433, “Design and synthesis of 2-amino-4-methylpyridine analogues as inhibitors for inducible nitric oxide synthase and in vivo evaluation of [18F]6-(2-fluoropropyl)-4-methyl-pyridin-2-amine as a potential PET tracer for inducible nitric oxide synthase” (J Med Chem, 2009).

Legend:
Heart [1] = assay: Biodistribution in LPS treated C57BL/6N mouse heart at 50 uCi/110 uL, iv administered 6 hrs […] LPS challenge measured after 1 hr post drug dose; format: ADME, organism-based; conditions: in vivo
Procedure, shortened: (§1)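 Male C57BL/6N mice aged 6-8 weeks received E. coli O127:B8 LPS in PBS, 10 mg/kg i.v., 6 h before tracer. Tracer ~50 μCi in 10% ethanol/saline, i.v. tail vein. Sacrifice was at 5 min, 30 min, 1 h or 2 h post-injection. Organs were weighed and gamma-counted with injectate standards. Data are %ID/g, mean ± SD, n = 4.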

Muscle tissue [2] = assay: Biodistribution in C57BL/6N mouse muscle at 50 uCi/110 uL, iv after 2 hrs; format: ADME, organism-based; conditions: in vivo
Procedure, shortened: (§2)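 Untreated (control) male C57BL/6N mice aged 6-8 weeks. HPLC-purified tracer, ~50 μCi in 10% ethanol/saline, given i.v. via the tail vein. Mice were sacrificed at 5 min, 30 min, 1 h and 2 h post-injection. Tissues were removed, weighed and gamma-counted against diluted injectate standards. Data are %ID/g, mean ± SD, n = 4.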

Heart [3] = assay: Biodistribution in C57BL/6N mouse heart at 50 uCi/110 uL, iv after 30 mins; format: ADME, organism-based; conditions: in vivo, 0.5 h; procedure, shortened: as §2
[4] = Metabolic stability in Sprague-Dawley rat whole blood at 400 uCi after 1 hr; format: ADME, tissue-based; conditions: read-out: Stability
Procedure, shortened: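 Heparinized whole blood (5 mL) from a mature male Sprague-Dawley rat incubated with ~400 μCi [18F]tracer at 37 °C for 5 min to 2 h. Aliquots lysed with 3 volumes of ethanol and centrifuged; supernatant and pellet gamma-counted. Supernatant species analysed by silica TLC (ethyl acetate), identified by co-elution with non-radioactive standard.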

Heart [5] = assay: Biodistribution in LPS treated C57BL/6N mouse heart at 50 uCi/110 uL, iv administered 6 hrs […] LPS challenge measured after 5 mins post drug dose; format: ADME, organism-based; conditions: in vivo; procedure, shortened: as §1
Muscle tissue [6] = assay: Biodistribution in LPS treated C57BL/6N mouse muscle at 50 uCi/110 uL, iv administered 6 hrs […] LPS challenge measured after 1 hr post drug dose; format: ADME, organism-based; conditions: in vivo
Procedure, shortened: (§3)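 Male C57BL/6N mice, 6-8 weeks; LPS (E. coli O127:B8) in PBS, 10 mg/kg i.v., given 6 h before tracer. HPLC-purified [18F]tracer ~50 μCi in 10% ethanol/saline i.v. via tail vein. Killed at 5 min, 30 min, 1 h or 2 h; tissues weighed and gamma-counted against diluted injectate standards. Reported as %ID/g, mean ± SD, n = 4.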

Blood = assay: Biodistribution in LPS treated C57BL/6N mouse blood at 50 uCi/110 uL, iv administered 6 hrs […] LPS challenge measured after 1 hr post drug dose; format: ADME, organism-based; conditions: in vivo; procedure, shortened: as §1
Liver [7] = assay: Biodistribution in LPS treated C57BL/6N mouse liver at 50 uCi/110 uL, iv administered 6 hrs […] LPS challenge measured after 2 hrs post drug dose; format: ADME, organism-based; conditions: in vivo; procedure, shortened: as §3
Lung [8] = assay: Biodistribution in C57BL/6N mouse lung at 50 uCi/110 uL, iv after 30 mins; format: ADME, organism-based; conditions: in vivo, 0.5 h; procedure, shortened: as §2
Lung [9] = assay: Biodistribution in C57BL/6N mouse lung at 50 uCi/110 uL, iv after 2 hrs; format: ADME, organism-based; conditions: in vivo; procedure, shortened: as §2
Liver [10] = assay: Biodistribution in LPS treated C57BL/6N mouse liver at 50 uCi/110 uL, iv administered 6 hrs […] LPS challenge measured after 5 mins post drug dose; format: ADME, organism-based; conditions: in vivo; procedure, shortened: as §3
Bone [11] = assay: Biodistribution in LPS treated C57BL/6N mouse bone at 50 uCi/110 uL, iv administered 6 hrs […] LPS challenge measured after 2 hrs post drug dose; format: ADME, organism-based, Bone element; conditions: in vivo; procedure, shortened: as §1
Liver [12] = assay: Biodistribution in LPS treated C57BL/6N mouse liver at 50 uCi/110 uL, iv administered 6 hrs […] LPS challenge measured after 1 hr post drug dose; format: ADME, organism-based; conditions: in vivo; procedure, shortened: as §3
Heart [13] = assay: Biodistribution in LPS treated C57BL/6N mouse heart at 50 uCi/110 uL, iv administered 6 hrs […] LPS challenge measured after 30 mins post drug dose; format: ADME, organism-based; conditions: in vivo, 0.5 h; procedure, shortened: as §1
Brain [14] = assay: Biodistribution in C57BL/6N mouse brain at 50 uCi/110 uL, iv after 5 mins; format: ADME, organism-based; conditions: in vivo; procedure, shortened: as §2
Lung [15] = assay: Biodistribution in LPS treated C57BL/6N mouse lung at 50 uCi/110 uL, iv administered 6 hrs […] LPS challenge measured after 5 mins post drug dose; format: ADME, organism-based; conditions: in vivo; procedure, shortened: as §3
Lung [16] = assay: Biodistribution in C57BL/6N mouse lung at 50 uCi/110 uL, iv after 1 hr; format: ADME, organism-based; conditions: in vivo; procedure, shortened: as §2
Muscle tissue [17] = assay: Biodistribution in LPS treated C57BL/6N mouse muscle at 50 uCi/110 uL, iv administered 6 hrs […] LPS challenge measured after 30 mins post drug dose; format: ADME, organism-based; conditions: in vivo, 0.5 h; procedure, shortened: as §3
Kidney [18] = assay: Biodistribution in C57BL/6N mouse kidney at 50 uCi/110 uL, iv after 2 hrs; format: ADME, organism-based; conditions: in vivo; procedure, shortened: as §2
Heart [19] = assay: Biodistribution in LPS treated C57BL/6N mouse heart at 50 uCi/110 uL, iv administered 6 hrs […] LPS challenge measured after 2 hrs post drug dose; format: ADME, organism-based; conditions: in vivo; procedure, shortened: as §1
Kidney [20] = assay: Biodistribution in LPS treated C57BL/6N mouse kidney at 50 uCi/110 uL, iv administered 6 hrs […] LPS challenge measured after 2 hrs post drug dose; format: ADME, organism-based; conditions: in vivo; procedure, shortened: as §3
Muscle tissue [21] = assay: Biodistribution in LPS treated C57BL/6N mouse muscle at 50 uCi/110 uL, iv administered 6 hrs […] LPS challenge measured after 5 mins post drug dose; format: ADME, organism-based; conditions: in vivo; procedure, shortened: as §3
Bone [22] = assay: Biodistribution in C57BL/6N mouse bone at 50 uCi/110 uL, iv after 30 mins; format: ADME, organism-based, Bone element; conditions: in vivo, 0.5 h; procedure, shortened: as §2
Muscle tissue [23] = assay: Biodistribution in C57BL/6N mouse muscle at 50 uCi/110 uL, iv after 5 mins; format: ADME, organism-based; conditions: in vivo; procedure, shortened: as §2
Lung [24] = assay: Biodistribution in LPS treated C57BL/6N mouse lung at 50 uCi/110 uL, iv administered 6 hrs […] LPS challenge measured after 2 hrs post drug dose; format: ADME, organism-based; conditions: in vivo; procedure, shortened: as §3
Mus musculus = assay: Biodistribution in LPS treated C57BL/6N mouse at 5 uCi, iv co-administered with nonselective NOS inhibitor 2-amino-4-methylpyridine measured after 1 hr; format: ADME, organism-based; conditions: in vivo
Bone [25] = assay: Biodistribution in C57BL/6N mouse bone at 50 uCi/110 uL, iv after 2 hrs; format: ADME, organism-based, Bone element; conditions: in vivo; procedure, shortened: as §2
Liver [26] = assay: Biodistribution in C57BL/6N mouse liver at 50 uCi/110 uL, iv after 5 mins; format: ADME, organism-based; conditions: in vivo; procedure, shortened: as §2
Brain [27] = assay: Biodistribution in C57BL/6N mouse brain at 50 uCi/110 uL, iv after 1 hr; format: ADME, organism-based; conditions: in vivo; procedure, shortened: as §2
Heart [28] = assay: Biodistribution in C57BL/6N mouse heart at 50 uCi/110 uL, iv after 1 hr; format: ADME, organism-based; conditions: in vivo; procedure, shortened: as §2
Muscle tissue [29] = assay: Biodistribution in C57BL/6N mouse muscle at 50 uCi/110 uL, iv after 1 hr; format: ADME, organism-based; conditions: in vivo; procedure, shortened: as §2
Liver [30] = assay: Biodistribution in LPS treated C57BL/6N mouse liver at 50 uCi/110 uL, iv administered 6 hrs […] LPS challenge measured after 30 mins post drug dose; format: ADME, organism-based; conditions: in vivo, 0.5 h; procedure, shortened: as §3
Lung [31] = assay: Biodistribution in C57BL/6N mouse lung at 50 uCi/110 uL, iv after 5 mins; format: ADME, organism-based; conditions: in vivo; procedure, shortened: as §2
Brain [32] = assay: Biodistribution in C57BL/6N mouse brain at 50 uCi/110 uL, iv after 30 mins; format: ADME, organism-based; conditions: in vivo, 0.5 h; procedure, shortened: as §2
Bone [33] = assay: Biodistribution in LPS treated C57BL/6N mouse bone at 50 uCi/110 uL, iv administered 6 hrs […] LPS challenge measured after 30 mins post drug dose; format: ADME, organism-based, Bone element; conditions: in vivo, 0.5 h; procedure, shortened: as §1

Cc1cc(N)nc(CC(C)[18F])c1 (stereo not given)
Drug uptake (Heart [1]): 0.41 % ID/g
Drug uptake (Muscle tissue [2]): 0.34 % ID/g
Drug uptake (Heart [3]): 0.6 % ID/g
remaining at 1 h, 400 uCi [4]: 80%
Drug uptake (Heart [5]): 2.03 % ID/g
Drug uptake (Muscle tissue [6]): 0.78 % ID/g
Drug uptake (Blood): 0.86 % ID/g
Drug uptake (Liver [7]): 0.42 % ID/g
Drug uptake (Lung [8]): 1.14 % ID/g
Drug uptake (Lung [9]): 0.15 % ID/g
Drug uptake (Liver [10]): 24.6 % ID/g
Drug uptake (Bone [11]): 3.77 % ID/g
Drug uptake (Liver [12]): 2.63 % ID/g
Drug uptake (Heart [13]): 1.02 % ID/g
Drug uptake (Brain [14]): 1.6 % ID/g
Drug uptake (Lung [15]): 4.32 % ID/g
Drug uptake (Lung [16]): 0.31 % ID/g
Drug uptake (Muscle tissue [17]): 1.06 % ID/g
Drug uptake (Kidney [18]): 0.8 % ID/g
Drug uptake (Heart [19]): 0.12 % ID/g
Drug uptake (Kidney [20]): 0.91 % ID/g
Drug uptake (Muscle tissue [21]): 1.64 % ID/g
Drug uptake (Bone [22]): 2.26 % ID/g
Drug uptake (Muscle tissue [23]): 1.25 % ID/g
Drug uptake (Lung [24]): 0.18 % ID/g
Activity (Mus musculus): Not Active
Drug uptake (Bone [25]): 5.59 % ID/g
Drug uptake (Liver [26]): 33.2 % ID/g
Drug uptake (Brain [27]): 0.11 % ID/g
Drug uptake (Heart [28]): 0.19 % ID/g
Drug uptake (Muscle tissue [29]): 0.27 % ID/g
Drug uptake (Liver [30]): 7.06 % ID/g
Drug uptake (Lung [31]): 3.33 % ID/g
Drug uptake (Brain [32]): 0.28 % ID/g
Drug uptake (Bone [33]): 3.7 % ID/g
